From ChEMBL document CHEMBL2331427, “Synthesis and biological evaluation of thieno [2',3':4,5]pyrimido[1,2-b][1,2,4]triazines and thieno[2,3-d][1,2,4]triazolo[1,5-a]pyrimidines as anti-inflammatory and analgesic agents” (Eur J Med Chem, 2013)

Assays:
[1] = tested on: Rattus norvegicus; assay: Analgesic activity in albino rat assessed as increase in tail withdrawal latency at 20 mg/kg, po after 1 hr relative to control; assay type: functional
In short: (§1)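 Male albino rats, 120-150 g, five per group, free access to food and water. Compounds given orally at 20 mg/kg; control group kept, diclofenac Na reference at 20 mg/kg po. Tail withdrawal after immersion in 55 °C water. Reaction time read at 1, 2 and 4 h. Reported as mean ± S.E. and as % increase over basal values. ANOVA with Student-Newman-Keuls, P < 0.05.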

[2] = tested on: Rattus norvegicus; assay: Antiinflammatory activity in albino rat assessed as inhibition of formalin-induced paw edema at 20 mg/kg, po qd administered 7 days measured on day 1 post formalin challenge by plethysmometric analysis relative to control; assay type: functional
In short: (§2)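 Sub-acute model in rats. Compounds given orally at 20 mg/kg daily for 7 consecutive days. 2% formalin (0.1 ml) injected subplantar into left hind paw under light ether anaesthesia 1 h after the day-1 dose, with a second injection on day 3. Paw volume measured plethysmographically on days 1 and 8. Inhibition calculated versus control.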

[3] = tested on: Rattus norvegicus; assay: Antiinflammatory activity in albino rat assessed as inhibition of formalin-induced paw edema at 20 mg/kg, po administered 1 hr prior to formalin challenge measured after 1 hr by plethysmometric analysis relative to control; assay type: functional
In short: (§3)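 Male albino rats, 180-200 g, five per group. Test compounds given orally at 20 mg/kg; diclofenac Na reference at 20 mg/kg po. After 1 h, 2% formalin (0.1 ml) injected subplantar into left hind paw under light ether anaesthesia. Paw volume read by water plethysmometer at 0, 1, 2 and 4 h. % inhibition of edema increase (Vt−Vo) calculated versus control; mean ± S.E.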

[4] = tested on: Rattus norvegicus; assay: Analgesic activity in albino rat assessed as increase in tail withdrawal latency at 20 mg/kg, po after 2 hrs relative to control; assay type: functional; in short: as §1
[5] = tested on: Rattus norvegicus; assay: Analgesic activity in albino rat assessed as increase in tail withdrawal latency at 20 mg/kg, po after 4 hrs relative to control; assay type: functional; in short: as §1
[6] = tested on: Rattus norvegicus; assay: Antiinflammatory activity in albino rat assessed as inhibition of formalin-induced paw edema at 20 mg/kg, po administered 1 hr prior to formalin challenge measured after 4 hrs by plethysmometric analysis relative to control; assay type: functional; in short: as §3
[7] = tested on: Rattus norvegicus; assay: Antiinflammatory activity in albino rat assessed as inhibition of formalin-induced paw edema at 20 mg/kg, po administered 1 hr prior to formalin challenge measured after 2 hrs by plethysmometric analysis relative to control; assay type: functional; in short: as §3
[8] = tested on: Rattus norvegicus; assay: Antiinflammatory activity in albino rat assessed as inhibition of formalin-induced paw edema at 20 mg/kg, po qd administered 7 days measured on day 8 post formalin challenge by plethysmometric analysis relative to control; assay type: functional; in short: as §2
[9] = tested on: Rattus norvegicus; assay: Antiinflammatory activity in po dosed albino rat assessed as inhibition of formalin-induced paw edema administered 1 hr prior to formalin challenge measured after 2 hrs by plethysmometric analysis; assay type: functional
In short: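 Male albino rats, 180-200 g, groups of five, dosed orally at 5, 10, 20, 40 and 50 mg/kg. After 1 h, 2% formalin (0.1 ml) injected subplantar into left hind paw. Paw edema inhibition measured plethysmometrically 2 h after formalin injection. ED50 derived from these doses.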

[10] = tested on: Rattus norvegicus; assay: Ulcerogenic activity in albino rat assessed as appearance of hyperemia at 300 mg/kg, po bid administered for 3 days measured after 6 hrs post last dose relative to control; assay type: toxicity, organism-based; set-up: dose 300 mg/kg, route oral; settings: in vivo
In short: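 Rats received 300 mg/kg per day orally as two equal doses at 0 and 12 h for three successive days, with water ad libitum. Controls received 1% gum acacia orally. Animals were killed with diethyl ether 6 h after the last dose. Stomachs were removed and inspected grossly for hyperemia and ulceration. Diclofenac Na served as reference.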

[11] = Acute toxicity in po dosed rat assessed as mortality after 24 hrs; assay type: organism-based; settings: in vivo, read-out: ALD50
In short: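 Male rats, 180-200 g, groups of five, fasted 24 h before dosing. Compounds given orally at graded doses of 0.1-0.3 g/kg body weight. Mortality at each dose level recorded after 24 h to estimate approximate acute lethal dose (ALD50).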

Row | Compound | Activity [1] [%] | inhibition in vivo at 20 mg/kg [2] [%] | inhibition in vivo at 20 mg/kg [3] [%] | Activity [4] [%] | Activity [5] [%] | inhibition in vivo at 20 mg/kg [6] [%] | inhibition in vivo at 20 mg/kg [7] [%] | inhibition in vivo at 20 mg/kg [8] [%] | ED50 [9] [mg/kg] | Activity [10] | LD50 at 24 h [11] [mg/kg]
1 | Cc1sc2nc3ncc(-c4ccc(Br)cc4)nn3c(=O)c2c1C | 13 | 33 | 13 | 24 | 28 | 27 | 5 | 25 | – | – | –
2 | Cc1sc2nc3[nH]c(=S)[nH]n3c(=O)c2c1C | 27 | 47 | 42 | 35 | 39 | 27 | 43 | 40 | 27.5 | 20% | > 300
3 | Cc1ccc(-c2cnc3nc4sc(C)c(C)c4c(=O)n3n2)cc1 | 13 | 25 | 21 | 25 | 29 | 27 | 28 | 22 | – | – | –
4 | Cc1sc2nc3[nH]c(CC(=O)Nc4ccc(Cl)cc4)nn3c(=O)c2c1C | 28 | 36 | 33 | 32 | 40 | 29 | 28 | 38 | – | – | –
5 | Cc1sc2nc3ncc(-c4ccccc4)nn3c(=O)c2c1C | 17 | 38 | 14 | 34 | 50 | 34 | 28 | 38 | – | – | –
6 | Cc1sc2nc3[nH]c(Nc4ccc(Cl)cc4)nn3c(=O)c2c1C | 26 | 36 | 9 | 40 | 54 | 11 | 6 | 24 | – | – | –
7 | Cc1sc2nc3[nH]c(CC#N)nn3c(=O)c2c1C | 41 | 47 | 42 | 53 | 64 | 36 | 25 | 38 | 29 | 20% | > 300
8 | Cc1sc2nc3ncc(-c4ccc(Cl)cc4)nn3c(=O)c2c1C | 6 | 36 | 14 | 11 | 23 | 20 | 12 | 18 | – | – | –
9 | COc1ccc(NC(=O)Cc2nn3c(=O)c4c(C)c(C)sc4nc3[nH]2)cc1 | 14 | 41 | 47 | 35 | 42 | 43 | 40 | 38 | 18.4 | Non-toxic | > 300
10 | Cc1ccc(Nc2nn3c(=O)c4c(C)c(C)sc4nc3[nH]2)cc1 | 23 | 33 | 21 | 31 | 44 | 18 | 5 | 24 | – | – | –
11 | Cc1sc2nc3[nH]c(Nc4ccccc4)nn3c(=O)c2c1C | 5 | 36 | 9 | 17 | 26 | 25 | 12 | 20 | – | – | –
12 | CCOC(=O)Cc1nn2c(=O)c3c(C)c(C)sc3nc2[nH]1 | 19 | 47 | 47 | 47 | 62 | 56 | 53 | 40 | 28.1 | 20% | > 300
13 | Cc1nn2c(=O)c3c(C)c(C)sc3nc2[nH]1 | 30 | 44 | 38 | 40 | 54 | 52 | 43 | 31 | 23.4 | Non-toxic | > 300
14 | Cc1sc2nc3[nH]c(CC(=O)Nc4ccccc4)nn3c(=O)c2c1C | 21 | 50 | 42 | 36 | 51 | 40 | 37 | 37 | 26.1 | 20% | > 300
15 | O=C([O-])Cc1ccccc1Nc1c(Cl)cccc1Cl.[Na+] [DICLOFENAC SODIUM] | 30 | 44 | 38 | – | 56 | 52 | – | 40 | 25.1 | 20% | –
